The nature of this series: Toxicity liver stage against HepG2, at 10uM. It is filed as cell-based. Set-up: test concentration 10 uM, cell line HepG2-A16-CD81EGFP. The following applies: human, HepG2-A16-CD81EGFP cells; read-out: INHIBITION
The essentials: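 Uninfected HepG2-A16-CD81EGFP cells, 3 × 10^3 per well, 1536-well, plated on prespotted compound at 10 μM final, parasite-free screening media added to match infected plates; puromycin 10 μM positive, DMSO 0.5% negative; run in parallel with 48 h PbLuc assay at 37 °C, 5% CO2; viability by CellTiter-Glo luminescence, normalized to controls.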
`O=C(COc1cccc2c1CCC2=O)NCc1ccccc1Cl`: the cytotoxicity at 10 µM was -3.46%.
The figure for `OC(CN1CCC(CNCc2ccccn2)CC1)c1ccccc1` (configuration not stated) is -2.15%; for `CNC(=O)COC1COC2(CCN(c3cnccn3)CC2)C1` (configuration not stated) it is -8.44%; for `CN1CCN(c2nc(O)cc(Cc3ccccc3F)n2)CC1` it is -5.08%.
Consider `CCn1ccnc1CN1CCN(CCc2ccccn2)CC1C` (configuration not stated), for which the cytotoxicity at 10 µM was -8.74%.
With `CCn1ncc2c1C(COC)CN(S(=O)(=O)C1CC1)C2` (configuration not stated) the figure was 11.1%.
`CCCn1cnc2c1CN(C(=O)c1ccc(F)cc1)[C@H](C(=O)OC)C2`: the cytotoxicity at 10 µM was found to be 4.94%.
Regarding `Cc1nc(C2CCNCC2)cc(N2CCCC(C(=O)NCCCO)C2)n1` (configuration not stated), the cytotoxicity at 10 µM was -124%.
With `COCc1noc(CCNc2ncnc3c2CCNCC3)n1` the figure was -5.59%; with `CCCOCCNc1nc2c(s1)c(C)nn2C`, -15.9%.
Regarding `CCOc1ccccc1N1CCN(c2nnc(C)o2)CC1`, the cytotoxicity at 10 µM was -10.9%.
In the case of `Cn1ccc(C(=O)N2C[C@@H]3CCN(c4cnccn4)C[C@@H]3C2)n1`, the cytotoxicity at 10 µM is -106%.
With `Cc1c[nH]c(CN(C)C(=O)C2CC(=O)N(Cc3ccncc3)C2)n1` (configuration not stated) the figure was 16.7%; with `Cc1nnc(SCCNC(=O)CC2CCc3ccccc32)s1` (configuration not stated), -3.13%.
The figure for `O=C1NC2(Cc3ccccc31)CN(CC1CCCC1)C2` is 7.58%; for `O=C(c1ccc(O)c(Cl)c1)N1C[C@@H](CN2CCCCCC2)[C@@H](CO)C1` it is 1.89%.
Turning to `N#Cc1ccc(OCCn2cccn2)cc1`, the cytotoxicity at 10 µM turned out to be 11.2%.
With `CCc1cnc(N2C[C@@H]3[C@@H](C(=O)NCC(C)C)CCS(=O)(=O)[C@@H]3C2)nc1` the figure was -135%.
The figure for `O=C1CCC2(CCCN(Cc3nccs3)C2)N1CC1CC1` (configuration not stated) is -68.4%; for `O=C(CC1CC1)N1CC[C@H]2[C@@H]1CCC(=O)N2Cc1ccncc1` it is -5.15%.
On to `Cc1ccnc(NC(=O)c2cncc(C3CCNCC3)n2)c1`, for which the cytotoxicity at 10 µM is -9.48%.
As for `Cc1noc(C2CCCCN2C(=O)NC2CCCC2)n1` (configuration not stated), the cytotoxicity at 10 µM amounted to 2.4%.
For the molecule `Cc1nsc(NC2CCOC3(CCCC3)C2)n1` (configuration not stated), the cytotoxicity at 10 µM came to 8.85%.
The figure for `COc1c(C2CCCN2C(=O)c2cc(Cl)c[nH]2)c(C)nn1C` (configuration not stated) is 4.6%; for `CCCc1n[nH]c(C2CN(CCNS(=O)(=O)CC)CCO2)n1` (configuration not stated) it is 2.43%; for `Cc1cccc(NS(=O)(=O)c2cc(C(=O)O)oc2C)c1Cl` it is -14.6%.
For the molecule `CN(Cc1ccccc1)S(=O)(=O)N1C[C@@H](C(=O)O)[C@H](C2CC2)C1`, the cytotoxicity at 10 µM is -150%.
`CC(C)c1noc(CCC(=O)N(CC2CCOC2)C2CC2)n1` (configuration not stated): the cytotoxicity at 10 µM is 8.01%.
The figure for `Cc1cccc(C(=O)NCc2ccc(N3CCCCC3)nc2)n1` is 4.26%; for `Cc1cc2ccccc2n1CCC(=O)N1CCCCC1CCO` (configuration not stated) it is 10.4%.
The figure for `COC(=O)c1ccc(NC(=O)CCNCc2ccco2)cc1` is -3.64%; for `O=C1CCN(C(=O)C2(c3ccc(F)cc3)CCCC2)CCN1` it is -8.27%; for `CCc1cnc(NCC(c2cccnc2)N2CCOCC2)nc1` (configuration not stated) it is 9.6%.
`CCCC(=O)NC1CCCN(C(=O)c2ccc(C)nc2)C1` (configuration not stated): the cytotoxicity at 10 µM is 17.5%.
Regarding `Cc1ccc(C2CSCCN2C(=O)c2ccccn2)cc1` (configuration not stated), the cytotoxicity at 10 µM was 2.04%.
With `Cc1nc(NCc2ccc(F)cc2)cc(C2CCCN2)n1` (configuration not stated) the figure was -3.27%; with `Cc1nncn1CCN1C(=O)CC2(CCCC2)CC1=O`, -0.745%.
With `COc1ccccc1C(C)(C)NCc1ccco1` the figure was 5.95%.
The figure for `CCn1c(C)nc2cc(NC(=O)C3CN(C(C)=O)C3)ccc21` is 3.46%; for `Cc1nnsc1CN(C)Cc1ccc(C(=O)Nc2sccc2C#N)cc1` it is 4.06%; for `Cc1noc(C)c1C(=O)NCc1ccc(N2CCCCCC2)nc1` it is 2.76%.
On to `CN(C)c1cccc(C2CCCN2Cc2nnnn2C2CC2)c1` (configuration not stated), for which the cytotoxicity at 10 µM was 5.15%.
`O=C(c1cccnc1)N1CCC(Oc2cccc(C(F)(F)F)c2)CC1`: the cytotoxicity at 10 µM worked out at 7.19%.
As for `CC(C)c1cnc(CN2CCCC(c3cc(C(N)=O)[nH]n3)C2)o1` (configuration not stated), the cytotoxicity at 10 µM was -13.5%.
As to `CC(=O)N1CCN(C(=O)c2cnc(OC(C)C)c(Cl)c2)CC1`, the cytotoxicity at 10 µM is -4.36%.
With `Cc1nnsc1CN1C[C@@H]2CC[C@H]1CN(Cc1ccccc1)C2` the figure was 0.929%; with `COCC(=O)N1CCc2ccc(=O)n(Cc3csc(C)n3)c2CC1`, 8.19%.
On to `COc1cccc(-c2cc(C(=O)NCCCn3cnnc3)[nH]n2)c1`, for which the cytotoxicity at 10 µM came out at 3.45%.
The figure for `CN(CC(=O)NCC(F)(F)F)Cc1nc2c(s1)CCCC2` is 19%.
For the molecule `CCS(=O)(=O)N1CCOC2(COCCN(c3nccs3)C2)C1` (configuration not stated), the cytotoxicity at 10 µM came to 7.4%.
For `Cc1ccc(NC(=O)Cn2ccc3c(=O)n(C)ccc32)cc1F`, the cytotoxicity at 10 µM is -2.74%.
Turning to `CCn1cc(CN2C[C@@H]3CC[C@H]2CN(C(=O)C2CCC2)C3)cn1`, the cytotoxicity at 10 µM came out at 3.5%.
Consider `CC(C)c1noc(CCCC(=O)N2CCN(Cc3ccsc3)CC2)n1`, for which the cytotoxicity at 10 µM was -5.19%.
As for `CC(C)(C)CC(=O)N1C[C@H]2CCN[C@H]2C1`, the cytotoxicity at 10 µM worked out at 4.19%.
The figure for `Cc1noc(Cl)c1CCC(=O)N1CCC(CC(N)=O)CC1` is -0.0707%; for `CC(C)CNC(=O)c1cn(-c2ccccn2)c(=O)c2ccccc12` it is 0.318%.
As for `OC(CN1CCN(CC2CC2)CC1)c1ccc(Br)cc1` (configuration not stated), the cytotoxicity at 10 µM was -8.69%.
The figure for `O=C(NCCC1CCN(CC(F)(F)F)CC1)C1CCCOC1` (configuration not stated) is 1.51%; for `CC(C)N1[C@H](Cn2cncn2)C[C@@H]2CN(Cc3nccn3C)CC[C@@H]21` it is -106%.
Regarding `c1ccc(-c2nc(CNCCn3cccn3)cs2)nc1`, the cytotoxicity at 10 µM is -21.1%.
The figure for `Cc1ccc2c(c1)C(NC(=O)N(C)C)CC21CCN(CC2CC2)CC1` (configuration not stated) is 4.44%; for `COc1ncc(CN(CCN(C)C)Cc2ccc(C)s2)cn1` it is -50.3%.
With `O=C(NCC1SCCc2ccccc21)c1cscn1` (configuration not stated) the figure was -1.88%; with `Brc1cccc(C2(CNCc3cc[nH]c3)CCOCC2)c1`, 8.95%.
Regarding `CN(C)C(=O)CCCS(=O)(=O)Cc1cc(Cl)c2c(c1)OCO2`, the cytotoxicity at 10 µM is -4.52%.
With `COC(=O)c1cc(OCC2CCC2)cc(C(=O)N[C@@H]2CNCC[C@H]2O)c1` the figure was -12%; with `O=C(NCC(F)(F)F)C1CSCN1S(=O)(=O)c1ccc(F)cc1Cl` (configuration not stated), -12.8%.
With `O=C(CO)N1CCCC2(CCN(c3ccsc3)C2=O)C1` (configuration not stated) the figure was -66.8%.
With `Cc1nc(CN2CCc3ncnc(-c4ccc(F)cc4)c3CC2)cs1` the figure was 4.89%; with `CCC(C)N(Cc1sccc1C)C(=O)c1ccc(S(C)(=O)=O)cc1` (configuration not stated), 6.7%.
In the case of `CN(C)C(=O)Cn1cnc2c(Br)cccc2c1=O`, the cytotoxicity at 10 µM was -8.97%.
Consider `CCc1ccc(C(=O)O)cc1S(=O)(=O)N(C)c1cccc(C#N)c1`, for which the cytotoxicity at 10 µM is -2.08%.
The figure for `Cc1ccc(CN2CC3(CCN(C(=O)C4CC4)CC3)CC2C(=O)O)o1` (configuration not stated) is 1.52%; for `O=C1CCC2(CCCN(C(=O)c3ncc[nH]3)C2)CN1CCc1c[nH]cn1` (configuration not stated) it is -2.47%.
Turning to `CCn1c(C(=O)N2CCN(C(=O)COC)CC2)cc2ccccc21`, the cytotoxicity at 10 µM was -6.59%.
With `O=C(NCc1cccnc1)c1ccc2nccn2c1` the figure was 8.08%; with `O=C(Cc1cccc(F)c1)N1CCN2C[C@H](Oc3cncnc3)C[C@H]2C1`, 6.1%.
With `O=C(c1ccc(-n2cnnc2)cc1Cl)N1CCCC(O)(CO)CC1` (configuration not stated) the figure was -3.59%; with `Cc1cc(C)nc(C2CCN(c3ccncn3)C2)n1` (configuration not stated), -0.419%.
The figure for `COC(=O)c1ccc(CN2CCC(c3n[nH]c(C)n3)CC2)s1` is -2.87%; for `CN(C)CCCn1ccnc1C1CCCN(c2cc(N)ncn2)C1` (configuration not stated) it is -2.1%; for `CCc1nc(CNc2nc3c(s2)c(C)nn3C)cs1` it is -72%.
Consider `COc1ccccc1OCCNC(=O)NCC(C)C`, for which the cytotoxicity at 10 µM came out at 7.54%.
With `CC(C)COC1CC2(CCN(C(=O)Cc3ccccn3)CC2)C1` the figure was -113%; with `O=C(O)c1ccnc2c(Br)cccc12`, 8.02%; with `CC(Cc1ccsc1)NC(=O)c1cc(N2CCNC2=O)ccc1F` (configuration not stated), -4.62%.
Turning to `CC(C(=O)N1CCCN(Cc2ccc(C#N)cc2)CC1)n1ccnc1` (configuration not stated), the cytotoxicity at 10 µM is -10.9%.
On to `CNc1ccc(C2CN(c3cc(C)ncn3)CCO2)nc1` (configuration not stated), for which the cytotoxicity at 10 µM was found to be 7.14%.
With `CC1CCN(c2nc3cn(-c4ccccc4)c(=O)c-3c[nH]2)CC1` the figure was -12.6%; with `Clc1cccc2c1CCN(Cc1nc(CC3CC3)no1)C2`, 0.873%; with `Cc1ccn(-c2ccc(C(=O)N3CCCC(n4ccnc4)C3)cc2)n1` (configuration not stated), -8.31%.
With `O=C(NCC1CC1)[C@@H]1C[C@@H]2CCN(Cc3ccccc3)C[C@H]2O1` the figure was 4.21%.
On to `CNC(=O)C1(Cc2cc(C(C)C)no2)CCN(Cc2ccccn2)C1` (configuration not stated), for which the cytotoxicity at 10 µM was 6.24%.
The figure for `CCc1noc(CN2CCN(C(=O)N(CC)CC)CC2)n1` is -1.67%; for `Cc1ccccc1OCCN1CCCC(c2cc(C(N)=O)[nH]n2)C1` (configuration not stated) it is -14.3%; for `CN(C)c1nc2c(c(N(C)Cc3n[nH]c4c3CCCC4)n1)CCNCC2` it is 3.2%.
With `O=C(c1ccccn1)N1CCC2(CCCN(c3nncs3)C2)C1` (configuration not stated), the cytotoxicity at 10 µM was -111%.

Values taken from ChEMBL document CHEMBL4513216, “Probing the Open Global Health Chemical Diversity Library for Multistage-Active Starting Points for Next-Generation Antimalarials” (ACS Infect Dis, 2020).
